Published values collected from several papers.
Compare with care: the assays were run in different laboratories.
KDR: Vascular endothelial growth factor receptor 2 (KDR, Homo sapiens, UniProt P35968)
CDK16: Cyclin-dependent kinase 16 (CDK16, Homo sapiens, UniProt Q00536)
PIKFYVE: 1-phosphatidylinositol 3-phosphate 5-kinase (PIKFYVE, Homo sapiens, UniProt Q9Y2I7)
PADI1: Protein-arginine deiminase type-1 (PADI1, Homo sapiens, UniProt Q9ULC6)
ATAD2 bromodomain: ATPase family AAA domain-containing protein 2, bromodomain (ATAD2, Homo sapiens, UniProt Q6PL18)

| Structure (SMILES) | target | assay | test system | setting | endpoint | result |
| --- | --- | --- | --- | --- | --- | --- |
| COc1ccc(NC(=O)c2c(Nc3ccccc3)sc(C#N)c2NC(=O)CNc2ccc([N+](=O)[O-])cc2)cc1 | KDR | enzyme activity, inhibitor |  | 100 µM | remaining activity | 68.8% |
| COc1cc([C@@H]2c3cc4c(cc3[C@@H](O[C@@H]3O[C@@H]5CO[C@@H](C)O[C@H]5[C@H](O)[C@H]3O)[C@H]3COC(=O)[C@H]23)OCO4)cc(OC)c1O | Glycogen synthase kinase-3 beta (GSK3B, Homo sapiens, UniProt P49841) | enzyme activity, inhibitor, ADP detection |  | 100 µM | inhibition | 15.4% |
| Cn1c2c(c3ccc(Cl)c(Cl)c31)C(C#N)C1(CCNCC1)NC2=O (racemic) | CDK16 | thermal stability, DSF |  | 10 µM | ΔTm | 2.6 °C |
| COc1ccc(C=NNC(=O)c2sc(Nc3ccccc3)c(C(=O)Nc3ccc(OC)cc3)c2NC(C)=O)cc1 | KDR | enzyme activity, inhibitor |  | 10 µM | remaining activity | 48.6% |
| Cc1ccc(C(=O)Nc2ccc(CN3CCN(C)CC3)c(C(F)(F)F)c2)cc1C#Cc1cnc2cccnn12 | PIKFYVE | cell-free assay |  | 23.5 nM | remaining signal | 100% |
| CN(C)C1CCN(CC#Cc2nn(C3CCCC3)c3nc(NCc4ccccc4)ncc23)C1 (stereo not drawn) | Dual specificity mitogen-activated protein kinase kinase 1 (MAP2K1, Homo sapiens, UniProt Q02750) | enzyme activity, inhibitor, FRET |  | 1 µM | inhibition | 9% |
| COc1ccc(NC(=O)c2c(Nc3ccccc3)sc(C#N)c2NC(=O)CNc2ccc(Br)cc2)cc1 | KDR | enzyme activity, inhibitor |  | 0.1 µM | remaining activity | 66.2% |
| NC(=O)[C@H](CCCN=C(N)N)NC(=O)c1ccccc1 | PADI1 | enzyme activity, substrate |  |  | Km | 160 µM |
| C[S+]([O-])c1ccc(-c2nc(-c3ccncc3)c(-c3ccc(F)cc3)[nH]2)cc1 (stereo not drawn) | ATAD2 bromodomain | thermal stability, DSF |  | 10 µM | ΔTm | -1.47 °C |
| Cn1c2c(Cl)c(Cl)ccc2c2cc(N)[nH]c(=O)c21 | CDK16 | thermal stability, DSF |  | 10 µM | ΔTm | 0.3 °C |
| COc1ccc(NC(=O)c2c(Nc3ccccc3)sc(C#N)c2NC(=O)CNc2ccc(Cl)cc2)cc1 | KDR | enzyme activity, inhibitor |  | 1 µM | remaining activity | 41.1% |
| NCCCC[C@H](NC(=O)[C@@H]1CCCN1C(=O)[C@@H]1CSSC[C@H](N)C(=O)N[C@@H](Cc2ccc(O)cc2)C(=O)N[C@@H](Cc2ccccc2)C(=O)N[C@@H](CCC(N)=O)C(=O)N[C@@H](CC(N)=O)C(=O)N1)C(=O)NCC(N)=O | Vasopressin V1a receptor (AVPR1A, Homo sapiens, UniProt P37288) | calcium signal, agonist | CHO-S |  | Emax | ~100% |
| CC(C)(C)n1nnc([C@H](CCCNC(=N)CCl)NC(=O)c2ccc(-c3ccccc3)cc2)n1 | PADI1 | enzyme activity, inhibitor |  |  | kinact/KI | 46.2 M⁻¹ s⁻¹ |
| Oc1ccc(-c2nc(-c3ccncc3)c(-c3ccc(F)cc3)[nH]2)cc1 | ATAD2 bromodomain | thermal stability, DSF |  | 10 µM | ΔTm | 0.05 °C |
| N=C(CF)NCCC[C@H](NC(=O)c1ccccc1)c1nn[nH]n1 | PADI1 | enzyme activity, inhibitor |  |  | kinact/KI | 5.75 M⁻¹ s⁻¹ |
| Nc1ncnc2occ(-c3ccc(NC(=O)Nc4cc(C(F)(F)F)ccc4F)cc3)c12 | PIKFYVE | cell-free assay |  | 20 µM | remaining signal | 19% |
| N=C(CF)NCCC[C@H](NC(=O)c1ccccc1C(=O)O)c1nn[nH]n1 | PADI1 | enzyme activity, inhibitor |  |  | kinact/KI | 1360 M⁻¹ s⁻¹ |
| COc1ccc(NC(=O)c2c(Nc3ccccc3)sc(C(=O)NN=Cc3ccc(OC)c(O)c3)c2NC(C)=O)cc1 | KDR | enzyme activity, inhibitor |  | 10 nM | remaining activity | 99% |
| CC(C)(C)n1nnc([C@H](CCCNC(=N)CF)NC(=O)c2ccc(-c3ccccc3)cc2)n1 | PADI1 | enzyme activity, inhibitor |  |  | kinact/KI | 14.4 M⁻¹ s⁻¹ |
| COc1ccc(NC(=O)c2c(Nc3ccccc3)sc(C(=O)NN=Cc3cc(OC)c(OC)c(OC)c3)c2NC(C)=O)cc1 | KDR | enzyme activity, inhibitor |  | 10 nM | remaining activity | 100% |
| CC(C)(C)n1nnc([C@H](CCCNC(=N)CCl)NC(=O)c2ccccc2C(=O)O)n1 | PADI1 | enzyme activity, inhibitor |  |  | kinact/KI | 2700 M⁻¹ s⁻¹ |
| COc1ccc(NC(=O)c2c(Nc3ccccc3)sc(C(=O)NN=Cc3ccc(Cl)cc3)c2NC(C)=O)cc1 | KDR | enzyme activity, inhibitor |  | 0.1 µM | remaining activity | 88.3% |
| N=C(CCl)NCCC[C@H](NC(=O)c1ccccc1)c1nn[nH]n1 | PADI1 | enzyme activity, inhibitor |  |  | kinact/KI | 110 M⁻¹ s⁻¹ |
| Cc1cc2c(cc1N1C(=O)c3cccc4c(Cl)ccc(c34)C1=O)n(C)c(=O)n2C | ATAD2 bromodomain | thermal stability, DSF |  | 10 µM | ΔTm | 0 °C |
